Test results reported in ChEMBL document CHEMBL2069244 (Bioorg Med Chem Lett, 2012).
Activity calls are given as the source filed them. No cut-off for these calls is given here.

Experiments:
Mus musculus [1] = assay: Anticonvulsant activity in mouse assessed as protection against maximal electroshock-induced seizures at 300 mg/kg, ip after 4 hrs; type: functional, organism-based; set-up: dose 300 mg/kg
In short: (§1)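 Mice dosed ip in 30% polyethylene glycol. Corneas pretreated with 1% tetracaine, then 60 Hz alternating current (50 mA) applied for 0.2 s via corneal electrodes. Protection means absence of the hindlimb tonic extensor component. Scored as number protected/number tested.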

Mus musculus [2] = assay: Neurotoxicity in mouse at 100 mg/kg, ip after 0.25 hrs by 6Hz psychomotor seizure test; type: toxicity, organism-based; set-up: dose 100 mg/kg, route intraperitoneal; conditions: in vivo
In short: (§2)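 Mice dosed ip in 30% polyethylene glycol and placed on a rotorod at 6 rpm. An animal is scored toxic if it falls off three times within 1 min.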

Mus musculus [3] = assay: Neurotoxicity in mouse at 100 mg/kg, ip after 0.5 hrs by 6Hz psychomotor seizure test; type: toxicity, organism-based; set-up: dose 100 mg/kg, route intraperitoneal; conditions: in vivo; in short: as §2
Mus musculus [4] = assay: Neurotoxicity in mouse at 100 mg/kg, ip after 2 hrs by 6Hz psychomotor seizure test; type: toxicity, organism-based; set-up: dose 100 mg/kg, route intraperitoneal; conditions: in vivo; in short: as §2
Mus musculus [5] = assay: Anticonvulsant activity in mouse assessed as protection against maximal electroshock-induced seizures at 300 mg/kg, ip after 0.5 hrs; type: functional, organism-based; set-up: dose 300 mg/kg; in short: as §1
Mus musculus [6] = assay: Anticonvulsant activity in mouse assessed as protection against subcutaneous pentylenetetrazole-induced seizures at 100 mg/kg, ip after 4 hrs; type: functional, organism-based; set-up: dose 100 mg/kg
Mus musculus [7] = assay: Anticonvulsant activity in mouse assessed as protection against maximal electroshock-induced seizures at 30 mg/kg, ip after 4 hrs; type: functional, organism-based; set-up: dose 30 mg/kg; in short: as §1
Mus musculus [8] = assay: Anticonvulsant activity in mouse assessed as protection against subcutaneous pentylenetetrazole-induced seizures at 30 mg/kg, ip after 4 hrs; type: functional, organism-based; set-up: dose 30 mg/kg
Mus musculus [9] = assay: Neurotoxicity in mouse at 100 mg/kg, ip after 1 hrs by 6Hz psychomotor seizure test; type: toxicity, organism-based; set-up: dose 100 mg/kg, route intraperitoneal; conditions: in vivo; in short: as §2
Mus musculus [10] = assay: Anticonvulsant activity in mouse assessed as protection against subcutaneous pentylenetetrazole-induced seizures at 300 mg/kg, ip after 0.5 hrs; type: functional, organism-based; set-up: dose 300 mg/kg
Mus musculus [11] = assay: Neurotoxicity in mouse at 100 mg/kg, ip after 4 hrs by 6Hz psychomotor seizure test; type: toxicity, organism-based; set-up: dose 100 mg/kg, route intraperitoneal; conditions: in vivo; in short: as §2
Mus musculus [12] = assay: Anticonvulsant activity in mouse assessed as protection against maximal electroshock-induced seizures at 30 mg/kg, ip after 0.5 hrs; type: functional, organism-based; set-up: dose 30 mg/kg; in short: as §1
Mus musculus [13] = assay: Anticonvulsant activity in mouse assessed as protection against subcutaneous pentylenetetrazole-induced seizures at 30 mg/kg, ip after 0.5 hrs; type: functional, organism-based; set-up: dose 30 mg/kg
Mus musculus [14] = assay: Anticonvulsant activity in mouse assessed as protection against subcutaneous pentylenetetrazole-induced seizures at 300 mg/kg, ip after 4 hrs; type: functional, organism-based; set-up: dose 300 mg/kg
Mus musculus [15] = assay: Anticonvulsant activity in mouse assessed as protection against subcutaneous pentylenetetrazole-induced seizures at 100 mg/kg, ip after 0.5 hrs; type: functional, organism-based; set-up: dose 100 mg/kg
Mus musculus [16] = assay: Anticonvulsant activity in mouse assessed as protection against maximal electroshock-induced seizures at 100 mg/kg, ip after 0.5 hrs; type: functional, organism-based; set-up: dose 100 mg/kg; in short: as §1
Mus musculus [17] = assay: Anticonvulsant activity in mouse assessed as protection against maximal electroshock-induced seizures at 100 mg/kg, ip after 4 hrs; type: functional, organism-based; set-up: dose 100 mg/kg; in short: as §1
Mus musculus [18] = assay: Anticonvulsant activity in ip dosed mouse assessed as protection against 32mA-induced seizure measured after 0.25 to 0.5 hrs by 6Hz psychomotor seizure test
Mus musculus [19] = assay: Protective index, ratio of TD50 for neurotoxicity in ip dosed mouse to ED50 for anticonvulsant activity in mouse by 6Hz psychomotor seizure test; type: functional
In short: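 Mice dosed ip in 30% polyethylene glycol. TD50 comes from rotorod toxicity at 6 rpm (three falls in 1 min). ED50 comes from 6 Hz, 32 mA seizure protection. Both are from probit analysis with 95% confidence intervals, and the index is TD50/ED50.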

Mus musculus [20] = assay: Anticonvulsant activity in mouse assessed as peak time to protect against electrically-induced seizure at 100 mg/kg, ip by 6Hz psychomotor seizure test; type: functional; conditions: route intraperitoneal
In short: (§3)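 Mice dosed ip in 30% polyethylene glycol, then given a 6 Hz, 32 mA corneal stimulus. Animals lacking the minimal clonic phase and stereotyped automatistic behaviours count as protected. Data are number protected/number tested at each time after dosing.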

Mus musculus [21] = assay: Anticonvulsant activity in mouse assessed as protection against 32mA-induced seizure at 100 mg/kg, ip after 0.5 hrs by 6Hz psychomotor seizure test; type: functional, organism-based; set-up: dose 100 mg/kg; in short: as §3
Mus musculus [22] = assay: Neurotoxicity in mouse at 30 mg/kg, ip after 0.5 hrs by 6Hz psychomotor seizure test; type: toxicity, organism-based; set-up: dose 30 mg/kg, route intraperitoneal; conditions: in vivo; in short: as §2
Mus musculus [23] = assay: Neurotoxicity in mouse at 30 mg/kg, ip after 4 hrs by 6Hz psychomotor seizure test; type: toxicity, organism-based; set-up: dose 30 mg/kg, route intraperitoneal; conditions: in vivo; in short: as §2
Mus musculus [24] = assay: Anticonvulsant activity in mouse assessed as protection against 32mA-induced seizure at 100 mg/kg, ip after 0.25 hrs by 6Hz psychomotor seizure test; type: functional, organism-based; set-up: dose 100 mg/kg; in short: as §3
Mus musculus [25] = assay: Anticonvulsant activity in mouse assessed as protection against 32mA-induced seizure at 100 mg/kg, ip after 1 hr by 6Hz psychomotor seizure test; type: functional, organism-based; set-up: dose 100 mg/kg; in short: as §3
Mus musculus [26] = assay: Anticonvulsant activity in mouse assessed as protection against 32mA-induced seizure at 100 mg/kg, ip after 4 hrs by 6Hz psychomotor seizure test; type: functional, organism-based; set-up: dose 100 mg/kg; in short: as §3
Mus musculus [27] = assay: Anticonvulsant activity in mouse assessed as protection against 32mA-induced seizure at 100 mg/kg, ip after 2 hrs by 6Hz psychomotor seizure test; type: functional, organism-based; set-up: dose 100 mg/kg; in short: as §3
Mus musculus [28] = assay: Neurotoxicity in mouse at 300 mg/kg, ip after 4 hrs by 6Hz psychomotor seizure test; type: toxicity, organism-based; set-up: dose 300 mg/kg, route intraperitoneal; conditions: in vivo; in short: as §2
Mus musculus [29] = assay: Neurotoxicity in mouse at 300 mg/kg, ip after 0.5 hrs by 6Hz psychomotor seizure test; type: toxicity, organism-based; set-up: dose 300 mg/kg, route intraperitoneal; conditions: in vivo; in short: as §2
Mus musculus [30] = assay: Anticonvulsant activity in mouse assessed as protection against maximal electroshock-induced seizures at 100 mg/kg, ip after 6 hrs; type: functional, organism-based; set-up: dose 100 mg/kg; in short: as §1
Mus musculus [31] = assay: Anticonvulsant activity in mouse assessed as protection against maximal electroshock-induced seizures at 100 mg/kg, ip after 1 hrs; type: functional, organism-based; set-up: dose 100 mg/kg; in short: as §1
Mus musculus [32] = assay: Anticonvulsant activity in mouse assessed as protection against maximal electroshock-induced seizures at 100 mg/kg, ip after 0.25 hrs; type: functional, organism-based; set-up: dose 100 mg/kg; in short: as §1
Mus musculus [33] = assay: Anticonvulsant activity in mouse assessed as protection against maximal electroshock-induced seizures at 100 mg/kg, ip after 2 hrs; type: functional, organism-based; set-up: dose 100 mg/kg; in short: as §1
Mus musculus [34] = assay: Neurotoxicity in mouse at 100 mg/kg, ip after 6 hrs by 6Hz psychomotor seizure test; type: toxicity, organism-based; set-up: dose 100 mg/kg, route intraperitoneal; conditions: in vivo; in short: as §2

Structure (SMILES) | Activity (Mus musculus [1]) | Activity (Mus musculus [3]) | Activity (Mus musculus [5]) | Activity (Mus musculus [6]) | Activity (Mus musculus [7]) | Activity (Mus musculus [8]) | Activity (Mus musculus [10]) | Activity (Mus musculus [11]) | Activity (Mus musculus [12]) | Activity (Mus musculus [13]) | Activity (Mus musculus [14]) | Activity (Mus musculus [15]) | Activity (Mus musculus [16]) | Activity (Mus musculus [17]) | ED50 (Mus musculus [18]) [mg/kg] | Ratio TD50/ED50 (Mus musculus [19]) | Time (Mus musculus [20]) [h] | Activity (Mus musculus [31]) | Activity (Mus musculus [32]) | also measured
CCCc1cc(C(O)C(F)(F)F)cc(Br)c1O (configuration not stated) | inactive | Non-toxic | inactive | inactive | inactive | inactive | inactive | Non-toxic | inactive | inactive | inactive | inactive | inactive | inactive |  |  |  |  |  | Activity (Mus musculus [2]): Non-toxic; Activity (Mus musculus [4]): Non-toxic; Activity (Mus musculus [9]): Non-toxic
CC(C)c1cc(C(O)C(F)(F)F)cc(Br)c1O (configuration not stated) | inactive |  | inactive | inactive | inactive | inactive | inactive |  | inactive | inactive | inactive | inactive | inactive | inactive | 112 | 3.6 | 0.5 |  |  | 
CCc1cc(C(O)C(F)(F)F)ccc1O (configuration not stated) | inactive | Non-toxic | inactive | inactive | inactive | inactive | inactive | Non-toxic | inactive | inactive | inactive | inactive | inactive | inactive |  |  |  |  |  | Activity (Mus musculus [21]): inactive; Activity (Mus musculus [22]): Non-toxic; Activity (Mus musculus [23]): Non-toxic; Activity (Mus musculus [24]): inactive; Activity (Mus musculus [25]): inactive; Activity (Mus musculus [26]): inactive; Activity (Mus musculus [27]): inactive; Activity (Mus musculus [28]): Non-toxic; Activity (Mus musculus [29]): Non-toxic
CC(C)c1cc(C(O)C(F)(F)F)ccc1O (configuration not stated) | Active |  | Active | inactive | inactive | inactive | Active |  | inactive | inactive | Active | inactive | inactive | inactive | 84.1 | 1.9 | 0.25 | inactive | inactive | Activity (Mus musculus [30]): inactive; Activity (Mus musculus [33]): inactive
CCC(C)c1cc(C(O)C(F)(F)F)cc(Br)c1O (configuration not stated) | inactive |  | Active | inactive | inactive | inactive | inactive |  | inactive | inactive | inactive | inactive | inactive | inactive |  | 1.7 | 0.5 | inactive | inactive | 
CCC(C)c1cc(C(O)C(F)(F)F)ccc1O (configuration not stated) | inactive |  | Active | inactive | inactive | inactive | Active |  | inactive | inactive | inactive | inactive | inactive | inactive | 53.9 | 1.6 | 0.5 |  |  | 
CC(C)c1cccc(C(C)C)c1O [PROPOFOL] |  |  |  |  |  |  |  |  |  |  |  |  |  |  | 38.6 |  |  |  |  | 
Cc1cc(C(O)C(F)(F)F)ccc1O (configuration not stated) | Active | Non-toxic | Active | inactive |  | inactive | inactive | Non-toxic | inactive | inactive | inactive | inactive | inactive | inactive |  |  |  | inactive | inactive | Activity (Mus musculus [21]): inactive; Activity (Mus musculus [34]): Non-toxic; Activity (Mus musculus [2]): Non-toxic; Activity (Mus musculus [22]): Non-toxic; Activity (Mus musculus [23]): Non-toxic; Activity (Mus musculus [30]): inactive; Activity (Mus musculus [24]): inactive; Activity (Mus musculus [4]): Non-toxic; Activity (Mus musculus [25]): Active; Activity (Mus musculus [26]): inactive; Activity (Mus musculus [27]): inactive; Activity (Mus musculus [28]): Non-toxic; Activity (Mus musculus [9]): Non-toxic; Activity (Mus musculus [33]): inactive; Activity (Mus musculus [29]): Non-toxic
CCC(C)c1cc(C(O)C(F)(F)F)cc(C(C)CC)c1O (configuration not stated) |  |  |  |  |  |  |  |  |  |  |  |  |  |  | 73 |  |  |  |  | 
